# Sampled rows, rich in hits. Any-hit rate of the full collection: about 3%.
# Granule exo inh: LAMP-1 surface exposure blockers, TALL-104 cells – cell-based, flow cytometry, MLPCN library, primary screen; TALL-104 LAMP-1 surface exposure; cells stimulated with thapsigargin and PMA; inhibition, % at 10 µM; 360,000 tested, 0.66% active; AID 651702, 2012;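 active = inhibition above about 55%, limit read from the data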
# MPTP block: mitochondrial permeability transition pore inhibitors, primary screen, biochemical, isolated mouse mitochondria, absorbance; AID 602449, 2012; Ca2+ swelling absorbance, 30 min; inhibition, % at 10 µM; 360,000 tested, 1.4% active;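 active = inhibition of 50% or more, scaled per plate between neutral and stimulator controls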
# iPSC survival up: enhancers of single-cell hiPSC survival, primary screen, ATPlite luminescence; 100% = ROCK inhibitor wells, 0% = DMSO; survival enhancement, % at 20 µM; 360,000 tested, 0.044% active; in the data active = survival enhancement above about 18%;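 note: cells exposed to compounds for 16 hours before the ATP read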
# UBC13 polyUb: UBC13 polyubiquitin chain formation inhibitors, primary screen, biochemical, TR-FRET, uHTS; inhibition, % at 20 µM; Ubiquitin-conjugating enzyme E2 N (Homo sapiens), P61088; 330,000 tested, 0.47% active; in the data active = inhibition above about 45%, passing the limit was not always enough
# Target sequence (P61088 whole entry, looked up): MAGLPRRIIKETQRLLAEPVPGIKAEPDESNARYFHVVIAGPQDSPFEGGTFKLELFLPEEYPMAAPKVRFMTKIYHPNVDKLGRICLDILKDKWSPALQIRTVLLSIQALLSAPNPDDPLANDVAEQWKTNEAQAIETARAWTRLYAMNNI
# Apaf1 inhib: inhibitors of human Apaf-1 apoptosome, primary screen, biochemical, DEVD-Rh110 fluorescence, uHTS; reconstituted apoptosome caspase-3 activity; inhibition, % at 20 µM; 330,000 tested, 0.71% active; active = inhibition of at least 40% at 20 µM
#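 System – cell-free apoptosome with Apaf-1, procaspase-3 and caspase-9 · Buffer or medium – pH 7.5 Hepes buffer with CHAPS, BSA, DTT · Also added – cytochrome c with DEVD-Rh110 · Times – 30 min compound preincubation, 50 min activation, room temperature · Technique – Rh110 fluorescence intensity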
# beta cell repl: inducers of MIN6 beta-cell proliferation, primary screen, ATP luminescence, uHTS; MIN6 cells proliferation, ATPlite luminescence, 48 h; cells starved in 0.2% serum; 100% = growth in 10% serum; proliferation, % at 10 µM; 330,000 tested, 0.29% active; AID 2380, 2010;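 active = compounds whose signal lies at least 3.5 SD above the mean of all wells on their plate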
# MPTP counter: fluorescence retest of MPTP screen hits in isolated mitochondria, single concentration | inhibition, % at 10 µM | shares compounds with MPTP block | 5,000 tested, 78% active | membrane potential, Rhodamine 123 fluorescence; in the data active = inhibition above about 22%
# MPTP abs DR: mitochondrial permeability transition pore inhibitors, dose response, biochemical, absorbance, uHTS hits. shares compounds with MPTP block. isolated mitochondria swelling. IC50, µM. 780 tested, 58% active. AID 651561, 2012; in the data active = IC50 below about 20 µM
# MPTP cs DR: fluorescent counter-screen in isolated mitochondria, dose response, counter-screen for MPTP inhibitor project, biochemical, fluorescence, uHTS hits. shares compounds with MPTP block. isolated mitochondria counterscreen, fluorescence read-out. IC50, µM. 780 tested, 49% active; in the data active = IC50 below about 80 µM
# Numbers stand for hits; - = inactive; ? = inconclusive; . = no result shown.
SMILES,Granule exo inh,MPTP block,iPSC survival up,UBC13 polyUb,Apaf1 inhib,beta cell repl,MPTP counter,others
COc1cc(/C=C(\C#N)c2nc3ccccc3[nH]2)ccc1Oc1ccc([N+](=O)[O-])cn1,-,78,-,-,-,-,55,
COc1ccccc1/C=C/CN1CCC(n2nccc2NC(=O)CCc2ccccc2)CC1,-,73.6,-,-,-,-,108.6,
Cc1ccc(N(C(=O)c2csnn2)C(C(=O)NC2CCCCC2)c2ccncc2)c(C)c1 (stereo not drawn),-,-,-,-,-,-,.,
CC1CCC(C(C)C)C(OCC(O)CN2CCN(Cc3ccccc3)CC2)C1 (stereo not drawn),-,86.3,-,-,-,-,-,MPTP abs DR=-;MPTP cs DR=40.3
Nc1nonc1C(=O)NCCN=Cc1cc(Cc2ccccc2)cc(Br)c1O,-,63.5,-,-,-,-,31.3,
COc1ccc(NC(C)=O)cc1S(=O)(=O)N(C)Cc1c(C)nn(-c2ccccc2)c1C,-,-,-,-,-,-,.,
O=C(Cn1[nH]c(=O)c2ccccc2c1=O)N1CCN(S(=O)(=O)c2ccc(Cl)cc2)CC1,-,-,-,-,-,-,.,
OC(CNCC1COc2ccccc2O1)COc1ccccc1F (stereo not drawn),-,-,-,-,-,-,.,
CCOc1ccc(S(=O)(=O)Nc2cccc(C(=O)N3CC(C)OC(C)C3)c2)cc1 (stereo not drawn),-,-,-,-,-,-,.,
CC(C)(C)OC(=O)N/N=C/c1cc(N=Nc2ccccc2)ccc1O,-,96,-,-,-,-,69,
CCN(Cc1ccccc1)C(=O)CN1C(=O)NC(CC)(c2ccc(F)cc2)C1=O (stereo not drawn),-,-,-,-,-,-,.,
Cc1ccc(C(C)C)c(OCCNC(=O)c2ccccc2O)c1,-,88.0,-,-,-,-,83.2,
OC(COc1ccc2cc(Br)ccc2c1)CN1CCCC1 (stereo not drawn),-,87.6,-,-,-,-,-,MPTP abs DR=9.43;MPTP cs DR=-
Cc1cc2c(NC(=O)Nc3ccc(C(F)(F)F)cc3)cccc2nn1,-,86,-,-,-,-,85,
CCOC(=O)c1cnc(SCC(=O)Nc2cc(OC)cc(OC)c2)nc1N,-,87,-,-,-,-,49,
Cc1cccc(C)c1NS(=O)(=O)c1ccc(NC(=O)c2ccc(Cl)c([N+](=O)[O-])c2)cc1,-,74.5,-,-,-,-,80.7,
O=C(Oc1ccc[nH]c1=O)c1ccc(F)cc1,-,-,-,.,.,.,.,
Cc1ccc(COc2ccc(/C=N/O)cc2)cc1,-,-,-,-,-,-,.,
Cc1noc(C)c1-c1ccc(C(=O)NCc2ccc(Cl)cc2)c2occc12,-,-,-,.,.,.,.,
COc1ccc2c(COC(=O)c3cccc(S(=O)(=O)NCC(C)C)c3)cc(=O)oc2c1,-,-,-,-,-,-,.,
Cc1ccc(NC(=O)c2ccc(-n3cccn3)c([N+](=O)[O-])c2)cc1,-,-,-,-,-,-,.,
CC(=O)NC(NC(=S)Nc1ccc(N=Nc2ccccc2C)cc1C)C(Cl)(Cl)Cl (stereo not drawn),-,88,-,-,-,-,63,
CCOc1ccc(OCc2ccc(C(=O)N3CCCC3)o2)cc1,-,-,-,-,-,-,.,
O=C(CSc1nnc(CNC(=O)c2cccs2)o1)c1ccc(Cl)cc1,-,77,-,-,-,-,30,
CC(=O)c1c(OC(=O)c2ccccc2)ccnc1C(F)(F)F,-,-,-,-,-,-,.,
SMILES,Granule exo inh,MPTP block,iPSC survival up,UBC13 polyUb,Apaf1 inhib,beta cell repl,MPTP counter,others
CC(=O)Nc1ccc(S(=O)(=O)NN=CCCc2ccccc2)cc1,-,-,-,.,.,.,.,
N#CC1=C(N)NC(SCC(=O)c2ccc(Br)cc2)=C(C#N)C12CCCCC2,-,90.0,-,-,-,-,80.4,
O=c1cc(-c2ccc([N+](=O)[O-])cc2)nc2cc(-c3ccc(F)cc3)[nH]n12,-,89,-,-,-,-,-,MPTP abs DR=-;MPTP cs DR=28
O=C(NC1CCCCC1)C(c1ccc(C(F)(F)F)cc1)n1c(=O)c(-c2cc3ccccc3[nH]2)nc2ccccc21 (stereo not drawn),-,-,.,.,.,.,.,
COC(=O)c1cc(C(=O)OCC(=O)N2CCCCC2)cc([N+](=O)[O-])c1,-,-,-,-,-,-,.,
CCCCn1c(SCC(=O)c2ccc(O)c(O)c2)nc2ccsc2c1=O,-,52,-,-,-,-,30,
N=c1sccn1CC(=O)Nc1cc(Cl)ccc1Oc1ccccc1,-,-,-,-,-,-,.,
CC(C)CC1C(=O)N(Cc2cn(Cc3ccco3)nn2)CCS(=O)(=O)N1Cc1ccc(-c2cccc(N(C)C)c2)cc1 (stereo not drawn),-,-,-,.,.,.,.,
COc1cccc(CC(=O)Nc2ccc(F)c(S(=O)(=O)N3CCOCC3)c2)c1,-,-,-,.,.,.,.,
CCCCOc1ccc(CSCCNC(=S)Nc2ccccc2)cc1,-,97,-,-,-,-,95,
CCCOc1cccc(C(=O)Nc2ccc3c(c2)OCCO3)c1,-,-,-,-,-,-,.,
O=[N+]([O-])c1ccc(Oc2ccc(S(=O)(=O)Nc3ccccc3)cc2)cc1,-,69.1,-,-,-,-,85.1,
Cc1cc(C)c(C(=O)CC(=O)c2cccnc2)c(C)c1,-,-,-,.,.,.,.,
COc1ccccc1C(=O)NCC(=O)N(C)Cc1nc2ccccc2c(=O)[nH]1,-,-,-,.,.,.,.,
CC(C)c1ccc(OCc2ccc(C(=O)N3CCCC3)o2)cc1,-,84,-,-,-,-,-,MPTP abs DR=12;MPTP cs DR=18
CSc1nc(Cl)c(Br)c(Nc2c[nH]c(=O)[nH]c2=O)n1,-,-,-,.,.,.,.,
Cc1cc(Nc2ccc(Cl)cc2)nc(-c2ccccc2O)n1,-,-,-,?,-,-,.,
Cc1cc(OCC(=O)N2CCN(c3cccc(Cl)c3)CC2)c2c(C)c(C)c(=O)oc2c1,-,-,-,-,-,-,.,
Cc1ccc(NC(=O)COC(=O)CCc2c(C)nc3ncnn3c2C)cc1C,-,-,-,-,-,-,.,
CN(c1ccccc1)c1nc(N)c([N+](=O)[O-])c(Nc2ccc(F)cc2)n1,-,-,-,-,-,-,.,
CC(C)OC(=O)NCCOC(=O)Nc1cccc(Cl)c1,-,99.5,-,-,-,-,92.5,
C[C@H](NC(=O)OC(C)(C)C)c1nnc(SCC(=O)Nc2cccc(Cl)c2)o1,-,-,-,-,-,-,.,

# Source: PubChem
